Screens: PubChem, several laboratories
Shown are actives, neighbours in structure and some others; about 1.8% of the full set was active somewhere.
TNAP act hiacc = activators of human TNAP at high phosphate acceptor concentration; P05186; purified TNAP, CDP-star luminescence, 1 M DEA, 30 min; active compounds read high; 0 = EDTA background, 1 = DMSO-only activity; activation factor at 20 µM; 200,000 tested, under 10 active; AID 1136;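 active means activation factor at least 2 at 20 µM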
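Dosing: 20 µM single point. System: human TNAP. Amount: TNAP 1/800 final. Incubation: 30 min, room temperature. Read-out: TNAP activation factor scaled between EDTA and DMSO control wells. Signal: luminescence from CDP-star hydrolysis. Medium: 1 M DEA, pH 9.8, Mg2+, Zn2+. Control set: EDTA negative control, DMSO positive control.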
p47phox inh = inhibitors of human p47phox binding; P14598; p47phox/p22phox peptide binding, fluorescence polarization, 2 h; inhibition, % at 24.7 µM; 220,000 tested, 0.53% active;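 active means inhibition above about 30%, limit read from the data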;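 further: 0% = p47phox with labelled peptide and 100% = labelled peptide alone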
Target sequence (P14598 whole entry, looked up): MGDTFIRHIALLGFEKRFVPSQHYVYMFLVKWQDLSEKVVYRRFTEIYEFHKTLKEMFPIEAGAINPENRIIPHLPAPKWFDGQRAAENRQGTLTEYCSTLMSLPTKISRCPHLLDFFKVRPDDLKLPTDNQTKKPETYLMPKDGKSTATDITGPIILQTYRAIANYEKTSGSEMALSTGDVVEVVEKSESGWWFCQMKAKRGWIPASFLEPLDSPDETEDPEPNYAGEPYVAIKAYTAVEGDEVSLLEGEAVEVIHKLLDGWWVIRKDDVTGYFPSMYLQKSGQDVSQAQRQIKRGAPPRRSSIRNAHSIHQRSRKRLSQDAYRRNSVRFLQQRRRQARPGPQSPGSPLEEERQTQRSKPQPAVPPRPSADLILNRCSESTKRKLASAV
TNAP inh noacc = blocks human TNAP activity with no phosphate acceptor present. P05186. purified TNAP, CDP-star luminescence, 30 min. inhibition, % at 20 µM. 200,000 tested, 0.26% active. AID 1012;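 active means tissue-nonspecific alkaline phosphatase inhibition above about 50% at 20 µM in the single-dose screen, limit read from the data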;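 further: 0% = DMSO negative control and 100% = EDTA positive control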
TNAP inh hi DEA = inhibitors of human TNAP at high phosphate acceptor concentration; inhibition, % at 20 µM; purified TNAP, CDP-star luminescence, 1 M DEA; P05186; 200,000 tested, 0.03% active;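 active means over 50% inhibition of tissue-nonspecific alkaline phosphatase at 20 µM in the single-dose screen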;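 further: plate controls were DMSO wells for no effect and EDTA-quenched wells as full inhibition for full effect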
Autophagy HCS = modulators of autophagy; MEF GFP-LC3 puncta imaging; test concentration mostly 10 µM; calls only at 10 µM (by protocol); 190,000 tested, 0.98% active; AID 463193;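 active means percentage of spot-positive cells more than 3 SD above its plate mean, without a fluorescence outlier flag or 80% toxicity; inconclusive means no clear call, values can overlap the other calls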;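 further: spot-positive cell cutoff set from DMSO-treated cells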
Insulin prom up = MIN6 insulin promoter up-regulation | z-score at 5 µM | AID 1625 | 190,000 tested, 0.3% active | MIN6 insulin promoter-GFP reporter, high-content imaging; active compounds read high;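 active means z-score above 3 at 5 µM with at least 500 cells counted in the well; inconclusive means wells under 500 cells, flagged as cytotoxic or low count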
The depositor's hits bear a star; i = inactive; ? = inconclusive; nt = no result shown; + = active, no number.

SMILES	TNAP act hiacc	p47phox inh	TNAP inh noacc	TNAP inh hi DEA	Autophagy HCS	Insulin prom up
CCn1c(/C=C2/C(=O)N(C)c3ccccc32)nc2ccccc2c1=O	1	-5.2	-2.5	-3.0	i	-0.27
CCOC(=O)c1csc(NC(=O)c2cc(=O)c3ccccc3o2)n1	1.1	-3.9	-11.0	-7.0	i	-0.3
O=C1c2ccccc2C(=O)N1CCCc1nc2ccccc2c(=O)n1CCCn1ccnc1	0.8	16.5	52.9*	17.3	i	1.21
Cc1c(Cl)cccc1NC(=O)c1cc(-c2ccccc2O)n[nH]1	1	-4.7	-51.1	0.7	i	-0.19
CCOC(=O)c1sc(NC(=O)c2c(C)noc2C)c(C(=O)OCC)c1C	nt	nt	nt	nt	+	nt
Cc1ccc(/C=N/NC(=O)c2ccccc2OCc2cccc(Br)c2)o1	1	-3.6	-13.2	-4.7	i	-0.31
CC(C)C1C(C#N)=C(N)Oc2n[nH]c(-c3cccs3)c21 (stereo unspecified)	1.1	0.5	4.9	-6.8	i	0.11
Cc1cc(C)c(OCC(=O)Nc2ccccc2N2CCOCC2)c(C)c1	1	41.4*	-7.4	-4.3	i	0.47
Cc1ccc(C(=O)Nc2ccc3c(c2)nc2n3CCSC2)cc1	1.1	-12.2	26.2	-6.5	i	0.28
CC1=Nc2ccccc2/C1=C/c1sc(=S)n(-c2cccc(C(=O)O)c2)c1O	0.6	-64.8	36.4	37.2	i	3.2*
COc1ccccc1C(=O)Nc1ccc2c(c1)nc1n2CCSC1	1	-7.7	67.6*	2.4	i	0.19
COc1ccc(O)c(/C=N/n2c(-c3ccco3)csc2=Nc2cccnc2)c1	1	-16.4	-14.1	-1.4	i	0.78
CC(C)CN1C(=O)/C(=C/c2c(N3CCc4ccccc4C3)nc3ccccn3c2=O)SC1=S	nt	-33.4	nt	nt	nt	16.9*
Oc1ccccc1-c1nc(NCC2CCCO2)c2ccccc2n1 (stereo unspecified)	1	-9.2	-4.0	-0.8	i	0.02
CCOC(=O)N1CCN(C(=S)Nc2cc(S(=O)(=O)N3CCOCC3)ccc2Cl)CC1	1.1	-2.2	-13.3	-5.0	i	-0.19
O=C(NC1CCCC1)c1ncn[nH]1	1	-10.2	-3.0	-1.7	i	-0.07
CCN(CC)c1ccc(/C=C/C(=O)c2ccc(Br)cc2)cc1	0.8	-69.1	12.2	22.4	+	nt
CCOc1ccc(-c2ccc(SCC)nn2)cc1	1.1	-2.9	-9.8	-5.1	i	-0.17
O=C(CSc1nnc(-c2ccccc2O)o1)Oc1ccc(OCc2ccccc2)cc1	1.1	0.8	-6.4	-7.4	+	nt
O=C(c1ccc2c(c1)OCO2)N1CCC2(CC1)Oc1ccc(Cl)cc1C(=O)C21CC(c2ccccc2)=NO1 (stereo unspecified)	nt	-9.8	nt	nt	nt	-0.03
O=[N+]([O-])c1ccc(Nc2c3ccccc3nc3ccccc23)cc1	0.8	-18.5	10.1	18.6	+	-0.84
Nc1nc(NCc2ccco2)nc(Nc2ccccc2)c1[N+](=O)[O-]	nt	76.2*	nt	nt	nt	-0.58
CC(=O)C1=C(O)C(=O)N(Cc2cccnc2)C1c1ccccc1Cl (stereo unspecified)	1	-8.2	-8.8	-3.8	i	-0.17
O=C1NCCN1c1ccc(CN2CCN(C3CCCCC3)C(CCO)C2)cc1 (stereo unspecified)	1	64.0*	0.7	-1.0	i	0.16
O=c1c(Cc2c(F)cccc2Cl)c(O)ccn1CCCN1CCOCC1	1	0.0	1.5	-2.0	i	0.32
SMILES	TNAP act hiacc	p47phox inh	TNAP inh noacc	TNAP inh hi DEA	Autophagy HCS	Insulin prom up
O=C(NNC(=O)c1cccc(O)c1)Nc1ccc([N+](=O)[O-])cc1	1.1	-1.1	-12.7	-5.0	i	0.08
O=c1c2ccccc2c(C=Nc2ccccc2O)c(O)n1-c1nccs1	nt	-22.1	nt	nt	nt	4.35*
CN(C)CCCNC(=O)c1cc2c3ccccc3n(C)c2s1	1	-7.2	-9.5	-2.7	+	-0.32
CN(C)C(=O)CN(c1ccc2c(c1)OCO2)S(C)(=O)=O	1	-2.3	-7.7	0.0	i	3.6*
Cc1cccc(-n2cc(-c3ccccc3)c3c(NN4CCOCC4)ncnc32)c1	1	-4.6	-6.1	-0.7	i	-0.89
COc1ccc(N=c2oc3c(OC)cccc3cc2C(=O)NCc2ccco2)c(OC)c1	0.9	5.1	6.9	9.9	+	-3.31
COc1ccc(NC(=S)N(CCCN2CCC(C)CC2)Cc2cccs2)cc1Cl	1	-5.5	-11.2	-0.7	i	-0.24
CCc1cc(=O)[nH]c(SCCC(F)=C(F)F)n1	1	4.8	-9.4	-3.9	i	-0.13
COc1cccc(Oc2c(C)oc3c(CN4CCCC4)c(O)ccc3c2=O)c1	nt	-3.7	nt	nt	nt	0.31
Nc1c(Cl)ncnc1N/N=C/c1ccccn1	0.8	10.2	-91.2	20.8	i	?
CC(C)=CCN1CCN(Cc2ccc(N3CCNC3=O)cc2)CC1CCO (stereo unspecified)	1	7.5	5.4	1.3	i	nt
CCOC(=O)C1(Cc2ccc(Cl)cc2)CCN(C(=O)c2cscn2)CC1	1.1	-12.9	-10.0	-7.0	i	0.09
CN(C)/C=N/c1c(C#N)cnn1-c1ccc(C(F)(F)F)cn1	1.1	155.3*	-7.8	-5.6	i	0.08
CC(C)Oc1ccc(Cc2cnc(=S)[nH]c2N)cc1	1	-9.7	-95.4	-1.9	i	0
COc1ccc(O)c(/C=N/NC(=S)Nc2cccnc2)c1	1	-9.6	-168.0	-2.4	i	0.1
NS(=O)(=O)c1cccnc1Nc1c(Cl)cccc1Cl	0.5	-9.0	58.2*	52.0*	i	-0.31
Cc1ccccc1C(=O)OC1OC(=O)C(Cl)=C1N1CCOCC1 (stereo unspecified)	1	1.8	5.5	-4.1	i	0.48
Cc1ccc(SCC(=O)Nc2ccc(S(=O)(=O)Nc3nccs3)cc2)cc1	1	-26.0	-4.0	2.3	+	0.15
COc1ccc(CNC(=O)c2noc(C)c2[N+](=O)[O-])cc1	1	33.0*	0.8	-2.3	i	-0.25
Cc1ccc(-c2nc(N)s[n+]2-c2ccccc2)cc1	1	93.0*	6.9	-3.2	i	0.08
CCOc1ccc(N(C(=O)CNC(=O)c2cccs2)C(C(=O)NCC2CCCO2)c2ccc(OC)c(OC)c2)cc1 (stereo unspecified)	1	2.9	-1.6	1.9	+	0.43
Cc1cc(C)c2c(NC(N)=S)n[nH]c2n1	1	-16.6	0.5	-1.6	i	0.2
Clc1ccc(/C=N/c2c(-c3ccc(Cl)cc3)nc3n2CCS3)cc1	0.9	-4.0	3.4	5.8	+	-0.47
CCOC(=O)CC1C(=O)NCCN1c1nc2c(C)cccn2c(=O)c1/C=C1\SC(=S)N(CC(C)C)C1=O (stereo unspecified)	nt	-62.4	nt	nt	nt	16.9*
CN(C)c1ccc(/C=C2\SC(=O)N(CC(O)Cn3c4ccccc4c4ccccc43)C2=O)cc1 (stereo unspecified)	0.8	-87.8	8.7	20.5	+	nt
COc1ccc(NC(=O)CCS(=O)(=O)c2cccc3nonc23)c(OC)c1	1	79.6*	-5.6	2.3	i	0.49
